rRNA inh HTS: inhibitors of bacterial rRNA selective over humanized ribosomes | hit rate 1.6% among 350,000 | AID 720706 | GFP signal change (wild-type ribosome), % (no concentration beside the values) | E. coli WT GFP vs humanized-ribosome RFP mutants, fluorescence, 24 h; active compounds read low; DMSO median 0, no signal -100;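 active means significant combined selectivity score with lowered wild-type GFP, culture density cut under 30%, mutant RFP and density less affected; inactive means any of these conditions unmet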
ERp5 block: inhibitors of human ERp5 | ERp5 insulin aggregation, absorbance 650 nm, 90 min | hit rate 0.05% among 350,000 | inhibition, % at 9.99 µM;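 active means mean replicate inhibition above about 25%, with every replicate also reaching it, limit read from the data, passing the limit was not always enough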
PDI turbidity: PDI (human) enzyme inhibition; PDI insulin aggregation turbidity, A650, 90 min; AID 588391; inhibition, % at 10 µM; hit rate 0.052% among 350,000;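 active means mean inhibition across replicates of 30% or more, whatever share of single replicates reach that level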
Target sequence (P07237 whole entry, looked up): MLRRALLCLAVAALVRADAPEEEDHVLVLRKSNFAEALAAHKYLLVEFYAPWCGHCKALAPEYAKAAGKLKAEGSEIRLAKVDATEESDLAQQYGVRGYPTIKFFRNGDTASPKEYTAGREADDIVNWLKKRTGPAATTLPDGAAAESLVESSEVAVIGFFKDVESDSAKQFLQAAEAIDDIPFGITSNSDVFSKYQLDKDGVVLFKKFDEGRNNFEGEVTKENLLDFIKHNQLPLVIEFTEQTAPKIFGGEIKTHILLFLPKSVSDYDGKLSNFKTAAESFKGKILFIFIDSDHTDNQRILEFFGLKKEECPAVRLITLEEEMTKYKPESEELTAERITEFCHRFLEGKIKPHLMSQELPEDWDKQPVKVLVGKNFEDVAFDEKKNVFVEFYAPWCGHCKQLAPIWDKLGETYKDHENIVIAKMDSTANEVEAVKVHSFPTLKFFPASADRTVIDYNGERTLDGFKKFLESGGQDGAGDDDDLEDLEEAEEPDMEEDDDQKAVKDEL
HIV Env fusion: HIV envelope-mediated fusion inhibition. hit rate 1.1% among 360,000. HeLa-JRFL Env/CEM21 cell fusion, luciferase. inhibition, % at 12.3 µM;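 active means mean replicate inhibition score of at least 50 and every replicate individually at or above 50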
FN deposition inh: fibronectin deposition inhibition; AH1F fibroblasts, Alexa488-fibronectin deposition fluorescence, overnight; inhibition, % at 12.6 µM; hit rate 0.086% among 350,000; AID 743247;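 active means mean inhibition across replicates of 30% or more, regardless of how many single replicates reach that level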
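test system = AH1F fibroblasts assembling fluorescent fibronectin matrix | quantity = 10000 AH1F cells per well | buffer or medium = DMEM plus 2% serum, read in PBS | doses = single dose, pinned | incubation = 1 h cell attachment, overnight exposure to compound and label | detection = fluorescence at 485 nm excitation, 525 nm emission | read-out basis = inhibition from reduced deposited-fibronectin fluorescence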
PvdQ inh: P. aeruginosa PvdQ acylase inhibition; purified PvdQ acylase, fluorescence plate reader; hit rate 0.063% among 340,000; inhibition, % at 10 µM; in the data active means inhibition above about 30%, passing the limit was not always enough
Large screens that a line does not name were inactive; [ ] = another dose, or the depositor's remark. Shown are actives, neighbours in structure and some others; about 2.2% of the full set was active somewhere.

CC(C)NC(=O)N(C)C[C@@H]1Oc2ccc(NC(=O)CCCCCC(=O)Nc3ccccc3N)cc2C(=O)N([C@H](C)CO)C[C@H]1C	none (no result: PDI turbidity, HIV Env fusion, FN deposition inh, PvdQ inh)
CCOc1ccc(NCC(=O)c2ccc(C)cc2)cc1	rRNA inh HTS -33
Nc1ccc(S(=O)(=O)Nc2nccs2)cc1N=Nc1ccccc1[N+](=O)[O-]	rRNA inh HTS -20
CCOC(=O)c1ccccc1NS(=O)(=O)c1ccc(OCC)cc1	HIV Env fusion 63 (no result: rRNA inh HTS, ERp5 block)
C[C@@H]1CN([C@@H](C)CO)C(=O)c2cc(NC(=O)Nc3ccc(C(F)(F)F)cc3)ccc2O[C@@H](C)CCCCO[C@H]1CN(C)Cc1ccc(C(F)(F)F)cc1	none (no result: ERp5 block, PDI turbidity, PvdQ inh)
c1ccc(-c2csc3ncnc(NCc4ccccn4)c23)cc1	none (no result: rRNA inh HTS)
O=C(C[C@@H]1C[C@H]2c3cc(NC(=O)NC4CCCCC4)ccc3O[C@H]2[C@H](CO)O1)NCc1ccccc1	none (no result: PDI turbidity, PvdQ inh)
CC(C)CCSc1nc(N)c(C#N)cc1C#N	HIV Env fusion 82 (no result: rRNA inh HTS, ERp5 block)
COc1ccc(C(C)NC(=S)NCc2ccc(F)cc2)cc1 (stereo unspecified)	none (no result: FN deposition inh)
Cc1ccc2nc(-c3ccc(NS(=O)(=O)c4ccc(F)cc4)cc3)sc2c1	PvdQ inh 30 (no result: rRNA inh HTS, ERp5 block)
O=P(OC1CCCCC1)(OC1CCCCC1)C(O)c1cccnc1 (stereo unspecified)	none
C[C@H]1CCCCO[C@H](CN(C)Cc2ccc(C(F)(F)F)cc2)[C@@H](C)CN([C@@H](C)CO)C(=O)c2cc(NC(=O)Nc3ccccc3)ccc2O1	none (no result: ERp5 block, PDI turbidity, PvdQ inh)
O=C(Nc1ccc(Cl)c(Cl)c1)Nc1ccc(N2CCCC2)c(S(=O)(=O)Nc2ccccc2Cl)c1	HIV Env fusion 81 (no result: rRNA inh HTS, ERp5 block)
O=[N+]([O-])c1ccccc1S(=O)(=O)Nc1ccc(S(=O)(=O)Nc2nccs2)cc1	none
CC1(c2nnc(-c3ccccc3)o2)CC(c2c(Cl)cccc2Cl)=NO1 (stereo unspecified)	rRNA inh HTS -29
Cn1c(=O)n(Cc2ccc(Br)cc2)c2ccccc21	rRNA inh HTS -48 (no result: FN deposition inh)
CCOC(=O)C(Cc1ccc(O)c([N+](=O)[O-])c1)N1C(=O)c2ccccc2C1=O (stereo unspecified)	rRNA inh HTS -25.4
O=C(Nc1nc(-c2ccccc2)cs1)C1CCCN(S(=O)(=O)c2cccc([N+](=O)[O-])c2)C1 (stereo unspecified)	none (no result: rRNA inh HTS, ERp5 block)
O=C1C(Oc2ccccc2)C(c2cccs2)N1Cc1ccc2c(c1)OCO2 (stereo unspecified)	none (no result: rRNA inh HTS, ERp5 block, HIV Env fusion, FN deposition inh)
Cc1n(Cc2ccccc2)c2ccccc2[n+]1Cc1ccccc1	rRNA inh HTS -34
CC1CCN(S(=O)(=O)c2ccc(C(=O)Nc3nnc(C4=COCCO4)o3)cc2)CC1	rRNA inh HTS -23
CCC(CO)Oc1cc(NC(=O)c2ccc(N)cc2)c2ncn(C(C)C)c2c1 (stereo unspecified)	rRNA inh HTS -20
C[C@H](O)[C@@H]1C(=O)N2CCc3ccc(-c4ccccc4)cc3[C@@H]2C[C@@H]1N(C)C(=O)NC1CCCCC1	none
CCN(CC)C(=O)Oc1nnc(SC(C)C)n1-c1ccc(Cl)cc1	rRNA inh HTS -29
CC(C)(C)OC(=O)N1CCc2onc(-c3ccc([N+](=O)[O-])cc3)c2C1=O	none (no result: FN deposition inh, PvdQ inh)
COc1cccc(NC(=O)C2CCC(CNS(=O)(=O)c3cccs3)CC2)c1 (stereo unspecified)	rRNA inh HTS -21
COc1cccc(C(C)NC(=S)NCc2ccc(Cl)cc2)c1 (stereo unspecified)	rRNA inh HTS -23.5 (no result: FN deposition inh)
CCN(CC)CCn1c(=N)n(CCOc2ccccc2)c2ccccc21	HIV Env fusion 56
N=c1c2c(ncn1Cc1ccco1)Oc1ccc3ccccc3c1C2c1ccccc1 (stereo unspecified)	none (no result: rRNA inh HTS, ERp5 block, HIV Env fusion)
CCOc1ccccc1OCCCC(=O)N1CCN(S(=O)(=O)c2ccccc2C#N)CC1	none (no result: PvdQ inh)
CCOCCCNC(=O)C(c1ccc(C)cc1)N(Cc1cccs1)C(=O)c1ccccn1 (stereo unspecified)	none (no result: FN deposition inh)
Cc1[nH]c2ccccc2c1/C=N/NC(=O)CCC(=O)Nc1ccccc1	none
NNC(=O)c1ccc(COc2ccc3c(c2)CCC3)cc1	rRNA inh HTS -26
COc1ccc2c3c(n(C)c2c1)[C@H](CO)NCC31CN(C(=O)c2ccc(F)cc2)C1	none (no result: ERp5 block, PDI turbidity, HIV Env fusion, FN deposition inh, PvdQ inh)
